The labels stand for the following.
B1: tRNA (parent)
chain: GUUCCGUUGGCGUAAUGGUAACGCGUCUCCCUCCUAAGGAGAAGACUGCGGGUUCGAGUCCCGUACGGAACG

This sample holds only a part of the variants without activity.

Variants of B1 are the subject of this data set. Nature of the data set: yeast fitness relative to wild type (ratio to wild type); higher = fitter; tRNA-Arg(CCU), competitive growth, 37 C, YPD. A digest of the protocol:
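Variants of the tRNA-Arg(CCU) gene were chemically synthesised with a 3% per-site mutation rate across 69 sites and placed at the native genomic locus in Saccharomyces cerevisiae. Six parallel replicates of the pooled strains were competed in YPD at 37°C for 24 hours, and gene amplicons from the start and end populations were read by 100-nucleotide paired-end sequencing. Darwinian fitness relative to wild type was derived from changes in genotype frequencies. Genotypes required ≥ 100 starting reads, and estimates < 0.5 were set to 0.5.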
With GUUCCGUUGGCGUGAUGGUAACACGUCUCCCUCCUAAGGAGAAGACUGCGGGUGCGAGUCCCGUACGGAACG, the yeast fitness is at most 0.5.

For the variant GUUCCGUUGGCGUGAUGGUAACGCGUCUCCCUCCUAAGGAGAACACUGCGGGUUCGAAUCCCGUGCGGAACG, the yeast fitness came out at 0.553.

For the variant GUUCCGUUGGCGUGAUGCUAACGCGUCUCUCUCUUAAGGAGAAGACUGCGGGUUCGAGUCGCGUACGGAACG, the yeast fitness is at most 0.5.

GUUCCGUUGGCGUGAUGGUAACACGUCUCCCUCCUGAGGAGAAGACUGCGGGUUCGAGUCCCGUAUGGAACG: the yeast fitness was at most 0.5.

Consider GUUCCGUUGGCGUGAUGGUAACGCGUCUCCCUCCUAAGGAGAAGACUGCGGGUUCGAGUCCCGUACGAAACG, for which the yeast fitness was 0.653.

For the variant GUUCCGUUGGCGUGAUGGGAACGCGUCUCCCUCCUAAGGAGAAGACUCCGGGUUCGAGUCCCGUACGGAACG, the yeast fitness stood at 0.736.

Take GUUCCGUUGGCGUGAUGGUAACGCGUCUCCCUCCUAAAGAGAAGACUGCGGGUUCGAGUUCCGUACCGAACG: the yeast fitness was at most 0.5.

Regarding GUUCCGUUGGCGUGAUGGUAACGCGUCUCCCUCCUAAGGAGAAGACUGCGGGUUCGAGUCCCAUACGGAACG, the yeast fitness stood at 0.756.

With GUUCCGUUGGCGUGAUGGAAACGCGUCUCCCUCCUAAGGAGAAGACUGCGGGUUUGAGUCCCGUACGGAACG, the yeast fitness is at most 0.5.

For the variant GUUCCGUUGGCGUGAUGGUAACGCGUCUCCCUCCUAAGGAGAAGACUGCGGGUUCCAGUCCCGUACGGAACG, the yeast fitness was 0.611.

As for GUUCCGUUGGCGUGAUGGUAACGCGACUCCCUCCUAAGGAGAAGACUGCGGGUUCGAGUCCCGUACGGAACG, the yeast fitness was 0.989.

Turning to GUUCCGUUGGCGUGAUGGCAACGCGUCUCCCUCCUAAGGAGAAGACUGCGGGUUCGAGUCCCGUACAGAACG, the yeast fitness was determined as 0.76.

Regarding GUUCCGUUGGCGUGAUGGUAACGCAUCUCACUCCUAAGGAGAAGACUGCGGGUUCGUGUCCCGUACGGAACG, the yeast fitness worked out at 0.607.

Consider GUUCCGUUGGCGUGAUGGUAACGCGUCUCCCUCCUAAGGAAAAGACAGCGGGUUCGAGUCCAGUACGGAACG, for which the yeast fitness is at most 0.5.

In the case of GUUCCGUUGGCGUGAUGGUAACGCGUCUCCCUCCUAAGGAGAAGACUCCGGGUUCGAGUCCCGUACCGAACG, the yeast fitness was at most 0.5.

In the case of GUUCCGUUGGCGUGAAGGUAACGCGUCUCCCUCCUAAGGAGAAGACCGCGGGUUCGAGUCCCGUACGGAACG, the yeast fitness was 0.812.

Regarding GUUCCGUUGGCGUGAUGCUAACGCGUCUGCCUCCUAAGGAGAAGACUGCGGGUCCGAGUCCCGUACGGAACG, the yeast fitness was at most 0.5.

Regarding GUUCCGUUGGCGUGAUGGUAACCCGUCUGCCUCCUAAGGAGAAGACUGCGGGUUCGAGUCCCCUAGGGAACG, the yeast fitness was at most 0.5.

On to GUUCCGUUGGCGUGAUGGUAACGCGCCUCCCUCCUAAGGAGAAGACUACGGGUUCGAGUCCCGUACGGAACG, for which the yeast fitness stood at 0.661.

Turning to GUUCCGUUGGCGUGAUGGUAACCCGUCUCCCUCCUAAGGAGAAGACUGCGGGUUUGAGUCUCGUUCGGAACG, the yeast fitness was found to be 0.558.

With GUUCCGUUGGCGUGAUGGUAACGCGUCUCCCUCCUAAAGCGAAGACUGCAGGUACGAGUCCCGUACGGAACG, the yeast fitness is 0.523.

With GUUCCGUUGGCGUGAUGGAAACGCGUCUCCCUCUUAAGGAGAAGACUGCGGGUUCGAGUCCCGUAUGGAACG, the yeast fitness came to 0.538.

With GUUCCGUUGGCGUGAUGGUAACACGUCUCCCUCCUAAGGAGAAGACUGAGGGUUCGAGUCCCGUACGGAACG, the yeast fitness is at most 0.5.

For GUUCCGUUGGCGUGAUGGUAACGCGUCGCCCUCCUAAGGACAAGACUACGGGUUCGAGUCCCGCACGGAACG, the yeast fitness is at most 0.5.

On to GUUCCGUUGGCGUGAUGGUAACGCGUCUCCCUCCUAAGAAGAAGACUGCGCGUUCGAGUCCCGUACGGAACG, for which the yeast fitness is at most 0.5.

With GUUCCGUUGGCGUGAUGGCAUCGCGUCUCCCUCCUAAGGAGAAGACUGCGGGUUCGAGUCCCGUACGGAACG, the yeast fitness was 0.503.

GUUCCGUUGGCGUGAUGGUAACGCGUCUCCCGCCGCAGGAGAAGACUGCGGGUUCGAGUCGCGUACGGAGCG: the yeast fitness was at most 0.5.

For GUUCCGUUGGCGUGAUGGUAACGCGGCUCCCUCCUAAGAAGAAGACUGCGGGUUCGAGUCCCGUACGGAACG, the yeast fitness was at most 0.5.

For the variant GUUCCGUUGGCGUGAUGCUAUCGCGUCUGCCUCCUAAGGAGAAGACUGCGGGUUCGAGUCCCGUACAGAACG, the yeast fitness is at most 0.5.

Consider GUUCCGUUGGCGUGAUGGUAACGCGUCUCCCUCCUAAGAAGAUGACUGCGGGUUCGAGUCCCGUACGGAACG, for which the yeast fitness came to 0.643.

In the case of GUUCCGUUGGCGUGAUGGUAACGCGUCUCCCUCCUAACGAGAAGACUGCGGGUUCGAGUCCCGUACGGAACG, the yeast fitness came to 0.787.

For the variant GUUCCGUUGGCGUGAUGGUAACACGUCUCCCUCCUAAGGAGAAGACUGCGGGUUCGAGUACCGUACGGAACG, the yeast fitness was at most 0.5.

As for GUUCCGUUGGCGUGAUGGUAACGCGUCUCCCUCCUAAGGAGAAGACUGCGAGUUCGAGUCCCGUACGGAACG, the yeast fitness is 0.657.

Regarding GUUCCGUUGGCGUGAUGGUAACGCGUCUCCCUCCUAAGGAAAAGACUGCGGGUUCGAGUCCCGUACGGCACG, the yeast fitness is at most 0.5.

On to GUUCCGUUGGCGUGAUGGUAACGCGUCUCCCUCCGAUGGAGAAGACUGCGGGUUCGAGUCCCGUACGGAACG, for which the yeast fitness is at most 0.5.

For the variant GUUCCGUUGGCGUGAUGGUAACGCAUCUCCCUCCUAAGGAGAACACUGCGGGUUCGAGUCCCGUACGGAACG, the yeast fitness is 0.782.

In the case of GUUCCGUUGGCGUGAUGGUAACGCGUCUCCCUCCAAAGGAGUAGAGUGCGGGUUCAAGUCCCGUACGGACCG, the yeast fitness was 0.569.

Regarding GUUCCGUUGGCGUGAUGGUAACGCGUCUCCCUCCUAAGGAGAAGACUGCGGCUUCGAGUCCCGUAGGGAACG, the yeast fitness is 0.619.

Values taken from the RNAGym collection of RNA variant scans (doi:10.1126/science.aae0568).
